Data as given in ChEMBL document CHEMBL3580532, “Deconins A-E: Cuparenic and Mevalonic or Propionic Acid Conjugates from the Basidiomycete Deconica sp. 471” (J Nat Prod, 2015).
In brackets after ≈: the same amount, converted by molar mass. Activity calls are given as the source filed them. The rule behind the calls is not given here.

Experiments:
Bacillus subtilis [1] = assay: Antimicrobial activity against Bacillus subtilis DSM10 assessed as inhibition of microbial growth incubated for 24 to 48 hrs by serial dilution assay; format: functional
Summary of the method: (§1)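 Broth microdilution in EBS medium (peptone, glucose, meat and yeast extract, 50 mM HEPES, pH 7.0). A 1 mg/mL MeOH stock was dried in the first row, then pathogen diluted 1:100 in medium was added and serially diluted 1:1 (66.7 to 0.1 μg/mL tested). Plates were shaken at 600 rpm, 30 °C, for 24−48 h. MIC is the lowest concentration preventing visible growth; blank wells served as negative control.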

Staphylococcus aureus [2] = assay: Antimicrobial activity against Staphylococcus aureus DSM346 assessed as inhibition of microbial growth incubated for 24 to 48 hrs by serial dilution assay; format: functional; summary of the method: as §1
Micrococcus luteus [3] = assay: Antimicrobial activity against Micrococcus luteus DSM1790 assessed as inhibition of microbial growth incubated for 24 to 48 hrs by serial dilution assay; format: functional; summary of the method: as §1
[4] = test system: Chromobacterium violaceum; assay: Antimicrobial activity against Chromobacterium violaceum DSM30191 assessed as inhibition of microbial growth incubated for 24 to 48 hrs by serial dilution assay; format: functional; summary of the method: as §1
Escherichia coli [5] = assay: Antimicrobial activity against Escherichia coli DSM1116 assessed as inhibition of microbial growth incubated for 24 to 48 hrs by serial dilution assay; format: functional; summary of the method: as §1
[6] = test system: Schizosaccharomyces pombe; assay: Antimicrobial activity against Schizosaccharomyces pombe DSM70572 assessed as inhibition of microbial growth incubated for 24 to 48 hrs by serial dilution assay; format: functional, organism-based
Summary of the method: (§2)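 Broth serial dilution in MYC medium (1.0% phytone peptone, 1.0% glucose, 50 mM HEPES, pH 7.0). Compound stock (1 mg/mL in MeOH) was dried in the first row, then the yeast was added as a 1:100 inoculum:medium mix. Twofold serial dilutions covered 66.7 to 0.1 μg/mL. Plates were shaken at 600 rpm, 30 °C, for 24–48 h. MIC was the lowest concentration with no visible growth. Blank wells served as negative controls.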

Candida albicans [7] = assay: Antimicrobial activity against Candida albicans DSM1665 assessed as inhibition of microbial growth incubated for 24 to 48 hrs by serial dilution assay; format: functional, organism-based; summary of the method: as §2
Wickerhamomyces anomalus [8] = assay: Antimicrobial activity against Pichia anomala DSM6766 assessed as inhibition of microbial growth incubated for 24 to 48 hrs by serial dilution assay; format: functional, organism-based; summary of the method: as §2
Mucor hiemalis [9] = assay: Antimicrobial activity against Mucor hiemalis DSM2656 […] assessed as inhibition of microbial growth incubated for 24 to 48 hrs by serial dilution assay; format: functional
Summary of the method: (§3)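 Yeasts and fungi were tested by serial dilution in MYC medium (1.0% phytone peptone, 1.0% glucose, 50 mM HEPES, pH 7.0). Compound from a 1 mg/mL MeOH stock was dried in row A, then inoculum at 1:100 in medium was added and diluted 1:1 down the plate (66.7 to 0.1 μg/mL). Incubation was 30 °C, 600 rpm shaking, 24−48 h. MIC is the lowest concentration with no visible growth.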

[10] = test system: Chromobacterium violaceum; assay: Antimicrobial activity against Chromobacterium violaceum DSM30191 assessed as inhibition of microbial growth up to 67 ug/ml incubated for 24 to 48 hrs by serial dilution assay; format: functional, organism-based; summary of the method: as §1
Escherichia coli [11] = assay: Antimicrobial activity against Escherichia coli DSM1116 assessed as inhibition of microbial growth up to 67 ug/ml incubated for 24 to 48 hrs by serial dilution assay; format: functional, organism-based; summary of the method: as §1
[12] = test system: Schizosaccharomyces pombe; assay: Antimicrobial activity against Schizosaccharomyces pombe DSM70572 assessed as inhibition of microbial growth up to 67 ug/ml incubated for 24 to 48 hrs by serial dilution assay; format: functional, organism-based; summary of the method: as §3
Candida albicans [13] = assay: Antimicrobial activity against Candida albicans DSM1665 assessed as inhibition of microbial growth up to 67 ug/ml incubated for 24 to 48 hrs by serial dilution assay; format: functional, organism-based; summary of the method: as §3
Wickerhamomyces anomalus [14] = assay: Antimicrobial activity against Pichia anomala DSM6766 assessed as inhibition of microbial growth up to 67 ug/ml incubated for 24 to 48 hrs by serial dilution assay; format: functional, organism-based; summary of the method: as §3
Mucor hiemalis [15] = assay: Antimicrobial activity against Mucor hiemalis DSM2656 […] assessed as inhibition of microbial growth up to 67 ug/ml incubated for 24 to 48 hrs by serial dilution assay; format: functional, organism-based; summary of the method: as §3
L929 = assay: Cytotoxicity against mouse L929 cells incubated for 5 days by MTT assay; format: cell-based; conditions: L929, 120 h
Summary of the method: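 L929 mouse fibroblasts were grown in EBM-2 with 10% FBS at 37 °C under 10% CO₂. Serial dilutions from a 1 mg/mL MeOH stock were added to cell suspension (50 000/mL) and incubated 5 days. Read-out was MTT with absorbance at 590 nm. IC₅₀ (50% growth inhibition versus control) was taken from dose−response curves; methanol was the negative control.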

Bacillus subtilis [16] = assay: Antimicrobial activity against Bacillus subtilis DSM10 assessed as inhibition of microbial growth up to 67 ug/ml incubated for 24 to 48 hrs by serial dilution assay; format: functional, organism-based; summary of the method: as §1
Micrococcus luteus [17] = assay: Antimicrobial activity against Micrococcus luteus DSM1790 assessed as inhibition of microbial growth up to 67 ug/ml incubated for 24 to 48 hrs by serial dilution assay; format: functional, organism-based; summary of the method: as §1
Pseudomonas aeruginosa [18] = assay: Antimicrobial activity against Pseudomonas aeruginosa DSM50071 assessed as inhibition of microbial growth up to 67 ug/ml incubated for 24 to 48 hrs by serial dilution assay; format: functional, organism-based; summary of the method: as §1
Pseudomonas aeruginosa [19] = assay: Antimicrobial activity against Pseudomonas aeruginosa DSM50071 assessed as inhibition of microbial growth incubated for 24 to 48 hrs by serial dilution assay; format: functional, organism-based
Summary of the method: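 Broth serial dilution in EBS medium (0.5% peptone, 0.5% glucose, 0.1% meat extract, 0.1% yeast extract, 50 mM HEPES, pH 7.0). Compound stock (1 mg/mL in MeOH) was dried in the first row, then the bacterium was added as a 1:100 inoculum:medium mix. Twofold dilutions covered 66.7 to 0.1 μg/mL. Plates were shaken at 600 rpm, 30 °C, for 24–48 h. MIC was the lowest concentration with no visible growth.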

Staphylococcus aureus [20] = assay: Antimicrobial activity against Staphylococcus aureus DSM346 assessed as inhibition of microbial growth up to 67 ug/ml incubated for 24 to 48 hrs by serial dilution assay; format: functional, organism-based; summary of the method: as §1

## CN(C)[C@@H]1C(O)=C(C(N)=O)C(=O)[C@@]2(O)C(O)=C3C(=O)c4c(O)cccc4[C@@](C)(O)[C@H]3[C@H](O)[C@@H]12.Cl [OXYTETRACYCLINE HYDROCHLORIDE]
Bacillus subtilis [1]
  MIC: 0.83 µg/mL
Staphylococcus aureus [2]
  MIC: 0.21 µg/mL
Micrococcus luteus [3]
  MIC: 0.42 µg/mL
[4]
  MIC: 0.83 µg/mL
Escherichia coli [5]
  MIC: 0.83 µg/mL

## NYSTATIN
[6]
  MIC: 33.3 µg/mL
Candida albicans [7]
  MIC: 67 µg/mL
Wickerhamomyces anomalus [8]
  MIC: 33.3 µg/mL
Mucor hiemalis [9]
  MIC: 67 µg/mL

## CC1(C)CC[C@@H](O)[C@]1(C)c1ccc(C(=O)OCC[C@@](C)(O)CC(=O)O)cc1
[10]
  inhibition: inactive
Escherichia coli [11]
  inhibition: inactive
[12]
  inhibition: inactive
Candida albicans [13]
  inhibition: inactive
Wickerhamomyces anomalus [14]
  inhibition: inactive
Mucor hiemalis [15]
  inhibition: inactive
L929
  IC50: 2.8 µg/mL (≈ 7.4 µM)
Staphylococcus aureus [2]
  MIC: 67 µg/mL
Bacillus subtilis [16]
  inhibition: inactive
Micrococcus luteus [17]
  inhibition: inactive
Pseudomonas aeruginosa [18]
  inhibition: inactive

## GENTAMICIN
Pseudomonas aeruginosa [19]
  MIC: 42 µg/mL

## CC1(C)CC(=O)C[C@]1(C)C1=CC=C(C(=O)OCC[C@@](C)(O)CC(=O)O)CC1
[10]
  inhibition: inactive
Escherichia coli [11]
  inhibition: inactive
[12]
  inhibition: inactive
Candida albicans [13]
  inhibition: inactive
Wickerhamomyces anomalus [14]
  inhibition: inactive
Mucor hiemalis [15]
  inhibition: inactive
L929
  IC50: > 10 µg/mL
Bacillus subtilis [16]
  inhibition: inactive
Staphylococcus aureus [20]
  inhibition: inactive
Micrococcus luteus [17]
  inhibition: inactive
Pseudomonas aeruginosa [18]
  inhibition: inactive

## CC1(C)CC(=O)C[C@]1(C)c1ccc(C(=O)OCC[C@@](C)(O)CC(=O)O)cc1
[10]
  inhibition: inactive
Escherichia coli [11]
  inhibition: inactive
[12]
  inhibition: inactive
Candida albicans [13]
  inhibition: inactive
Wickerhamomyces anomalus [14]
  inhibition: inactive
Mucor hiemalis [15]
  inhibition: inactive
L929
  IC50: > 10 µg/mL
Bacillus subtilis [16]
  inhibition: inactive
Staphylococcus aureus [20]
  inhibition: inactive
Micrococcus luteus [17]
  inhibition: inactive
Pseudomonas aeruginosa [18]
  inhibition: inactive

## CC1(C)CCC[C@]1(C)c1ccc(C(=O)O)cc1
[10]
  inhibition: inactive
Escherichia coli [11]
  inhibition: inactive
[12]
  inhibition: inactive
Candida albicans [13]
  inhibition: inactive
Wickerhamomyces anomalus [14]
  inhibition: inactive
L929
  IC50: > 10 µg/mL
Mucor hiemalis [9]
  MIC: 67 µg/mL
Bacillus subtilis [16]
  inhibition: inactive
Staphylococcus aureus [20]
  inhibition: inactive
Micrococcus luteus [17]
  inhibition: inactive
Pseudomonas aeruginosa [18]
  inhibition: inactive

## CC1(C)[C@@H](O)C(=O)C[C@]1(C)c1ccc(C(=O)O)cc1
[10]
  inhibition: inactive
Escherichia coli [11]
  inhibition: inactive
[12]
  inhibition: inactive
Candida albicans [13]
  inhibition: inactive
Wickerhamomyces anomalus [14]
  inhibition: inactive
Mucor hiemalis [15]
  inhibition: inactive
L929
  IC50: > 10 µg/mL
Bacillus subtilis [16]
  inhibition: inactive
Staphylococcus aureus [20]
  inhibition: inactive
Micrococcus luteus [17]
  inhibition: inactive
Pseudomonas aeruginosa [18]
  inhibition: inactive

## CC(O)(COC(=O)c1ccc([C@@]2(C)C[C@H](O)CC2(C)C)cc1)C(=O)O (some centres not stated)
[10]
  inhibition: inactive
Escherichia coli [11]
  inhibition: inactive
[12]
  inhibition: inactive
Candida albicans [13]
  inhibition: inactive
Wickerhamomyces anomalus [14]
  inhibition: inactive
Mucor hiemalis [15]
  inhibition: inactive
L929
  IC50: > 10 µg/mL
Staphylococcus aureus [2]
  MIC: 67 µg/mL
Bacillus subtilis [16]
  inhibition: inactive
Micrococcus luteus [17]
  inhibition: inactive
Pseudomonas aeruginosa [18]
  inhibition: inactive

## CC1(C)CCC[C@]1(C)c1ccc(C(=O)OCC[C@@](C)(O)CC(=O)O)cc1
[10]
  inhibition: inactive
Escherichia coli [11]
  inhibition: inactive
[12]
  inhibition: inactive
Candida albicans [13]
  inhibition: inactive
Wickerhamomyces anomalus [14]
  inhibition: inactive
L929
  IC50: > 10 µg/mL
Bacillus subtilis [1]
  MIC: 67 µg/mL
Staphylococcus aureus [2]
  MIC: 67 µg/mL
Mucor hiemalis [9]
  MIC: 67 µg/mL
Micrococcus luteus [17]
  inhibition: inactive
Pseudomonas aeruginosa [18]
  inhibition: inactive
